Columns and labels:
Format in all cases: functional
HT-29 = assay: Growth inhibition of human HT-29 cells assessed as cell growth at 10^-4 M after 48 hrs by SRB assay; conditions: HT-29, 48 h, read-out: Activity
PC-3 = assay: Growth inhibition of human PC3 cells assessed as cell growth at 10^-8 M after 48 hrs by SRB assay; conditions: PC-3, 48 h, read-out: Activity
MDA-MB-435 = assay: Growth inhibition of human MDA-MB-435 cells assessed as cell growth at 10^-4 M after 48 hrs by SRB assay; conditions: MDA-MB-435, 48 h, read-out: Activity
SNB-75 = assay: Growth inhibition of human SNB75 cells assessed as cell growth at 10^-7 M after 48 hrs by SRB assay; conditions: SNB-75, 48 h, read-out: Activity
[1] = Cytotoxicity against human UACC257 cells after 48 hrs by SRB assay; conditions: UACC-257, 48 h
How it was run: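 NCI 60-cell-line panel, 48 h continuous exposure to five 10-fold dilutions from 10^-4 to 10^-8 M. SRB protein staining was read spectrophotometrically, with time-zero, untreated-control and treated absorbances. GI50, TGI and LC50 were derived from the percentage-growth formulas. Values outside the tested range are expressed as more or less than the maximum or minimum concentration.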

MOLT-4 = assay: Cytotoxicity against human MOLT4 cells after 48 hrs by SRB assay; conditions: MOLT-4, 48 h
How it was run: (§1)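 NCI 60-cell-line panel of human tumour lines from nine cancer types. Continuous 48 h exposure at five 10-fold dilutions from 10^-4 to 10^-8 M, with 5-FU as positive control. SRB protein stain read spectrophotometrically at time zero, untreated control and each concentration. GI50, TGI and LC50 were derived from the [(Ti−Tz)/(C−Tz)]×100 growth relations, and out-of-range values are given as > or < the tested limits.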

SN12C = assay: Growth inhibition of human SN12C cells assessed as cell growth at 10^-6 M after 48 hrs by SRB assay; conditions: read-out: Activity
K562 = assay: Growth inhibition of human K562 cells assessed as cell growth at 10^-6 M after 48 hrs by SRB assay; conditions: K562, 48 h, read-out: Activity
ACHN = assay: Growth inhibition of human ACHN cells assessed as cell growth at 10^-4 M after 48 hrs by SRB assay; conditions: read-out: Activity
How it was run: (§2)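 Five-dose NCI panel protocol. Each dose (10^-4 to 10^-8 M, 10-fold steps) was given as 48 h continuous exposure, and protein was measured by SRB staining. Percentage growth at each level is [(Ti−Tz)/(C−Tz)]×100, where Tz is time-zero absorbance and C is untreated control.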

[2] = Growth inhibition of human OVCAR5 cells assessed as cell growth at 10^-7 M after 48 hrs by SRB assay; conditions: OVCAR-5, 48 h, read-out: Activity
SK-MEL-5 = assay: Cytotoxicity against human SK-MEL-5 cells after 48 hrs by SRB assay; conditions: SK-MEL-5, 48 h; how it was run: as §1
M14 = assay: Growth inhibition of human M14 cells assessed as cell growth at 10^-4 M after 48 hrs by SRB assay; conditions: M14, 48 h, read-out: Activity
COLO 205 = assay: Growth inhibition of human COLO205 cells assessed as cell growth at 10^-4 M after 48 hrs by SRB assay; conditions: COLO 205, 48 h, read-out: Activity; how it was run: as §2
[3] = Growth inhibition of human RXF393 cells assessed as cell growth at 10^-7 M after 48 hrs by SRB assay; conditions: RXF 393, 48 h, read-out: Activity
[4] = Growth inhibition of human HCT15 cells assessed as cell growth at 10^-4 M after 48 hrs by SRB assay; conditions: HCT-15, 48 h, read-out: Activity
SR = assay: Growth inhibition of human SR cells assessed as cell growth at 10^-4 M after 48 hrs by SRB assay; conditions: read-out: Activity
NCI-H460 = assay: Growth inhibition of human NCI-H460 cells assessed as cell growth at 10^-6 M after 48 hrs by SRB assay; conditions: NCI-H460, 48 h, read-out: Activity
MDA-MB-231 = assay: Cytotoxicity against human MDA-MB-231 cells after 48 hrs by SRB assay; conditions: MDA-MB-231, 48 h; how it was run: as §1
Malme-3M = assay: Growth inhibition of human MALME-3M cells assessed as cell growth at 10^-4 M after 48 hrs by SRB assay; conditions: read-out: Activity
[5] = Growth inhibition of human OVCAR3 cells assessed as cell growth at 10^-7 M after 48 hrs by SRB assay; conditions: OVCAR-3, 48 h, read-out: Activity
NCI-H23 = assay: Growth inhibition of human NCI-H23 cells assessed as cell growth at 10^-7 M after 48 hrs by SRB assay; conditions: NCI-H23, 48 h, read-out: Activity
SF-268 = assay: Growth inhibition of human SF268 cells assessed as cell growth at 10^-5 M after 48 hrs by SRB assay; conditions: SF-268, 48 h, read-out: Activity
MCF7 = assay: Growth inhibition of human MCF7 cells assessed as cell growth at 10^-6 M after 48 hrs by SRB assay; conditions: MCF7, 48 h, read-out: Activity
CCRF-CEM [6] = assay: Growth inhibition of human CCRF-CEM cells assessed as cell growth at 10^-7 M after 48 hrs by SRB assay; conditions: read-out: Activity; how it was run: as §2
CCRF-CEM [7] = assay: Growth inhibition of human CCRF-CEM cells assessed as cell growth at 10^-6 M after 48 hrs by SRB assay; conditions: read-out: Activity; how it was run: as §2
NCI-H226 = assay: Growth inhibition of human NCI-H226 cells assessed as cell growth at 10^-7 M after 48 hrs by SRB assay; conditions: NCI-H226, 48 h, read-out: Activity
A498 = assay: Growth inhibition of human A498 cells assessed as cell growth at 10^-5 M after 48 hrs by SRB assay; conditions: A498, 48 h, read-out: Activity; how it was run: as §2
SW-620 = assay: Growth inhibition of human SW620 cells assessed as cell growth at 10^-7 M after 48 hrs by SRB assay; conditions: SW-620, 48 h, read-out: Activity
[8] = read-out: LC50 (the source's name)
[9] = read-out: pLC50 (the source's name) (converted)

Cc1ccc(-c2nc3ccc(Cl)cc3c(=O)n2/N=C/c2ccccc2)cc1
growth at 100 µM (HT-29): 45% | growth at 0.01 µM (PC-3): 92% | growth at 100 µM (MDA-MB-435): 57% | growth at 0.1 µM (SNB-75): 81% | GI50 ([1]; read-out: GI50): > 100 µM | CC50 [1, 8]: > 100 µM | TGI ([1]; read-out: TGI): > 100 µM | GI50 ([1]; read-out: pGI50 (converted)): > 100 µM | CC50 [1, 9]: > 100 µM | TGI ([1]; read-out: pTGI): > 100 µM | GI50 (MOLT-4; read-out: GI50): > 100 µM | CC50 (MOLT-4; [8]): > 100 µM | TGI (MOLT-4; read-out: TGI): > 100 µM | GI50 (MOLT-4; read-out: pGI50 (converted)): > 100 µM | CC50 (MOLT-4; [9]): > 100 µM | TGI (MOLT-4; read-out: pTGI): > 100 µM | growth at 1 µM (SN12C): 91% | growth at 1 µM (K562): 92% | growth at 100 µM (ACHN): 6% | growth at 0.1 µM [2]: 88% | GI50 (SK-MEL-5; read-out: GI50): 20 µM | CC50 (SK-MEL-5; [8]): > 100 µM | TGI (SK-MEL-5; read-out: TGI): > 100 µM | GI50 (SK-MEL-5; read-out: pGI50 (converted)): 20 µM | CC50 (SK-MEL-5; [9]): > 100 µM | TGI (SK-MEL-5; read-out: pTGI): > 100 µM | growth at 100 µM (M14): 47% | growth at 100 µM (COLO 205): 38% | growth at 0.1 µM [3]: 101% | growth at 100 µM [4]: 69% | growth at 100 µM (SR): 62% | growth at 1 µM (NCI-H460): 85% | GI50 (MDA-MB-231; read-out: GI50): 4.21 µM | LC50 (MDA-MB-231; read-out: LC50): > 100 µM | TGI (MDA-MB-231; read-out: TGI): > 100 µM | GI50 (MDA-MB-231; read-out: pGI50 (converted)): 4.17 µM | LC50 (MDA-MB-231; read-out: pLC50 (converted)): > 100 µM | TGI (MDA-MB-231; read-out: pTGI): > 100 µM | growth at 100 µM (Malme-3M): 42% | growth at 0.1 µM [5]: 96% | growth at 0.1 µM (NCI-H23): 89% | growth at 10 µM (SF-268): 50% | growth at 1 µM (MCF7): 86% | growth at 0.1 µM (CCRF-CEM [6]): 97% | growth at 1 µM (CCRF-CEM [7]): 88% | growth at 0.1 µM (NCI-H226): 82% | growth at 10 µM (A498): 40% | growth at 0.1 µM (SW-620): 93%

From ChEMBL document CHEMBL3259728, “Design, synthesis and biological evaluation of some novel substituted quinazolines as antitumor agents” (2014)
